Screening data (PubChem BioAssay)
Wee1 degr inh = inhibitors of human Wee1 degradation; reporter increase, % at 5 µM; 220,000 tested, 1.2% active; AID 1321; HeLa Luc-Wee1K328M stability, luciferase luminescence; 100% = proteasome inhibitor MG132 effect; P30291;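 active means activation above the mean of all tested compounds plus 3 SD, set per screening run, cut at about 8.8% in these data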;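 further: cells exposed to compound for 20 h before luminescence read; 0% = DMSO alone and 100% = MG132 at 30 µM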
RanGTP-Impb inh = inhibitors of RanGTP-importin-beta interaction, primary screen, biochemical, FRET, CFP-Ran, YFP-importin-beta, homogeneous. cell-free CFP-Ran/YFP-importin-beta FRET ratio. inhibition, % (concentration not given with the values). 300,000 tested, 1.1% active;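 active means more than half of the replicate wells show a fall in the fluorescence ratio signal beyond about 16%, limit read from the data, passing the limit was not always enough; inconclusive means exactly half of the replicate wells pass the set limit; inactive means fewer than half of replicates pass the limit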;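 further: 0% = DMSO wells and 100% = Ran loaded with GDP instead of GTP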
Runt-CBFb FRET = Runt domain-CBFb interaction inhibition | inhibition, % at 20 µM | Cerulean-Runt/Venus-CBFb FRET ratio 530/480, 1 h | Q01196+Q13951 | 220,000 tested, 0.46% active;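 active means inhibition over about 50% at 20 µM in the single-dose screen, limit read from the data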;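 further: 0% = DMSO wells and 100% = excess unlabeled CBFb competitor control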
Target sequence (Q01196 whole entry, looked up, the tested form may be a part): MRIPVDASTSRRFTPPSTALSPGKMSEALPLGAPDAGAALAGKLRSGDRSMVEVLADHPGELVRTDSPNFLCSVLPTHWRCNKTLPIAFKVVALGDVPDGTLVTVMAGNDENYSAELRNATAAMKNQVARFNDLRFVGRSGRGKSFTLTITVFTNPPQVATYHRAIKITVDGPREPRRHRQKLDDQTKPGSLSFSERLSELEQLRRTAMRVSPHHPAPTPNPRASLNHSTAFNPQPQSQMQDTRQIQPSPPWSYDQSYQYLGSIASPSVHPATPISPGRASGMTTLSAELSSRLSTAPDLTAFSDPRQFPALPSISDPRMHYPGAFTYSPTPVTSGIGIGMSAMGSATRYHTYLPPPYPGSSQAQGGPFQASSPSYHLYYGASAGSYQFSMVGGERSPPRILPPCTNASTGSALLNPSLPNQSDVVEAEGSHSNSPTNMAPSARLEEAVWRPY
Target sequence (Q13951 whole entry, looked up, the tested form may be a part): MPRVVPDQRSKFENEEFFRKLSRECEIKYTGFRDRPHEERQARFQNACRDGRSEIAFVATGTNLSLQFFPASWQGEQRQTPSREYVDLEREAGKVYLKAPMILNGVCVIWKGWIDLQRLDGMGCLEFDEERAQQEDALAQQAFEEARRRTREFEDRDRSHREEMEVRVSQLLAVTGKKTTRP
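Doses: 20 µM compound in 1% DMSO | Material: Cerulean-labeled Runt domain protein | Amount: Each fluorescent fusion protein 100 nM | Schedule: Two 1 h room-temperature incubations shielded from light | Measured by: FRET fluorescence | Evaluation: Loss of energy transfer signal | Controls: Unlabeled CBFb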
AI-2 QS mod = Vibrio harveyi AI-2 quorum sensing modulation; Vibrio harveyi JMH597 AI-2 luminescence/OD600 ratio, 9 h; active compounds read low; strain lacks LuxN and CqsS sensors; 0 = neutral-control median; activity change, % at 7.5 µM; 300,000 tested, 0.4% active; in the data active means activity change below about -75%, passing the limit was not always enough; inconclusive means no clear call, values can overlap the other calls;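 further: luminescence divided by OD600 gain over 9 h not by final OD600 alone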
proKLK7 act = activates the human kallikrein-7 zymogen | AID 652039 | purified proKLK7, EDANS-DABCYL substrate fluorescence; 100% is mature enzyme control, 0% vehicle | activation, % at 7 µM | P49862 | 370,000 tested, 0.9% active;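 active means activation above the mean of all tested compounds plus 3 SD, computed per campaign excluding outliers beyond control limits, cut at about 13% in these data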
Runt-SMMHC FRET = Runt domain-CBFb-SMMHC interaction inhibition. Cerulean-Runt/Venus-CBFb-SMMHC FRET ratio 530/480, 1 h. inhibition, % at 20 µM. 220,000 tested, 0.74% active. AID 1434;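 active means mean inhibition across duplicate retests at 20 µM reaching about 50%, limit read from the data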;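 further: 0% = DMSO wells and 100% = wells with excess untagged CBFb-SMMHC; inhibitors lower the FRET ratio by blocking Runt binding to CBFb-SMMHC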
Active calls of the source: *; ? = inconclusive; . = no result given. In the library only some 2.9% were active in any assay of this set; here they are far more common.

SMILES	Wee1 degr inh	RanGTP-Impb inh	Runt-CBFb FRET	AI-2 QS mod	proKLK7 act	Runt-SMMHC FRET
Cc1ccc(N2C3=C(C(=O)CC(C)(C)C3)C(c3cn(C)nc3C)C3=C2CC(C)(C)CC3=O)cc1	.	26*	.	25	5	.
COCc1cc(=O)[nH]c(-c2ccccc2)n1	2	.	-1	10	0	-2
COc1ccc(S(=O)(=O)Nc2ccc3c(c2)OCCO3)cc1OC	.	-3	.	24	0	.
O=C(O)c1ccc(NC2=Nc3cccc4cccc2c34)cc1	-2	3	-1	12	5	-17
COc1cccc(N2CCN(S(=O)(=O)c3ccc(-n4cnnn4)cc3)CC2)c1	.	0	.	18	1	.
N=c1c(S(=O)(=O)c2ccccc2)cc2c(=O)n3ccccc3nc2n1Cc1cccnc1	.	122*	.	13	0	.
O=C(COC(=O)c1ccccc1[N+](=O)[O-])NNC(=O)c1cccs1	.	-5	.	45	0	.
O=C(Nc1nncs1)c1ccc(S(=O)(=O)c2ccccc2)cc1	9.3*	?	-2	27	0	-7
Cc1cc(C(F)(F)F)c(C#N)c(SCC(=O)Nc2nc3ccccc3s2)n1	-1	-24	-5	10	-21	6
COc1ccc(N2CCN(C(=O)c3cc4c(s3)-c3ccccc3S(=O)(=O)C4)CC2)cc1	7	1	2	37	0	-32
CCOC(=O)C1=C(C)N=C2SC=C(C)N2C1c1ccc(OC)cc1 (configuration not stated)	-4	10	23	9	0	60*
O=C(NCc1ccccc1)[C@@H]1CCCN1C(=O)[C@@H](NS(=O)(=O)c1ccc(F)cc1F)c1ccccc1	.	.	.	.	0	.
O=C(c1cc(COc2cccc(C(F)(F)F)c2)on1)N1CCc2ccccc2C1	.	2	.	-48	1	.
O=C(Oc1ccccc1Cl)c1ccccc1	.	.	.	.	1	.
COc1cc(OC)c(C2CC(=O)N3CN(c4ccccc4C)CSC3=C2C#N)cc1OC (configuration not stated)	-2	-64	41	14	2	67*
CC(=O)Nc1ccc(N=NN2CCOCC2)cc1	4	1	2	-88*	0	1
Cc1cccc(C(=O)N[C@H](C(=O)OCC(=O)NC(=O)c2cccn2C)C(C)C)c1	0	-2	-1	18	0	0
Fc1ccc(CSc2nc3ncccc3[nH]2)cc1	6	?	102*	13	1	110
CCOc1ccc(NC(=O)CCC(=O)O)cc1	3	24*	2	7	0	0
Cc1ccc(C2=NNC(=O)C(c3ccc(Cl)cc3)C2)cc1 (configuration not stated)	1	9	0	-84*	1	0
O=C1CNC(=S)N1Cc1ccccc1	9.5*	3	1	13	0	0
Cc1cc(=O)oc2cc(OCC(=O)Nc3cccc(S(=O)(=O)N(C)C)c3)ccc12	9.6*	0	-4	35	0	-2
CC(=O)Nc1cccc(NC(=O)c2c(-c3c(Cl)cccc3Cl)noc2C)c1	0	1	1	18	0	2
CC1(C)CC(=O)C2=C(C1)Nc1ccccc1NC2c1ccc(F)cc1 (configuration not stated)	.	-1	.	-3	-1	.
CCOC(=O)c1c[nH]n(-c2ccccc2)c1=O	-3	8	-1	23	0	-2
SMILES	Wee1 degr inh	RanGTP-Impb inh	Runt-CBFb FRET	AI-2 QS mod	proKLK7 act	Runt-SMMHC FRET
N#CC1=C(N)N2C(=C(C#N)C1c1cccc(Br)c1)Nc1ccccc12 (configuration not stated)	4	28*	20	16	0	64*
c1ccc(N/N=C(\Cc2nc3ccccc3[nH]2)c2ccccc2)cc1	0	-6	6	18	-1	0
COc1ccc2oc(=N)c(-c3nnc4n3CCCCC4)cc2c1	-1	10	5	0	-6	4
COc1ccc(/C=C/CN2CCCC(C(=O)c3ccc(OC)c(F)c3)C2)cc1 (configuration not stated)	9.1*	6	0	11	0	1
COc1cc(Nc2nc(-c3ccccc3)c3cc(C)ccc3n2)cc(OC)c1OC	-1	1	-7	18	2	-13
CCn1nc(NC(=O)c2ccco2)c2cc3ccccc3nc21	-3	30*	9	2	2	10
COc1cc(OC)cc(-c2noc(-c3csc([C@@H]4O[C@H](CO)[C@H](O)[C@H](O)[C@H]4O)n3)n2)c1	.	.	.	.	-1	.
COC(=O)[C@H](Cc1ccccc1)NC(=O)N1CCN(c2ccc(F)cc2)CC1	0	-2	2	4	0	-2
COc1ccccc1NS(=O)(=O)c1cccc(NC(=O)Nc2cccc(Cl)c2)c1	-3	1	-2	18	1	-5
CC(C)C1Oc2ccccc2N(CC(=O)N(Cc2ccccn2)CC2CCCO2)C1=O (configuration not stated)	9.2*	2	-1	6	0	-2
Cc1ccc(C)c(S(=O)(=O)N2CCN(Cc3ccc(O)c4ncccc34)CC2)c1	9.3*	7	-1	23	-1	-2
COc1ccc(C2C(C#N)=C(N)Oc3cc(N)ccc32)cc1 (configuration not stated)	.	77*	.	2	-1	.
N/C(=N\OC(=O)c1cccc2ccccc12)c1cccc([N+](=O)[O-])c1	2	4	3	7	0	-2
N=c1c(C(=O)NC2CCCC2)cc2c(=O)n3ccccc3nc2n1CCN1CCOCC1	-2	99*	99*	6	3	77*
Nc1nn2cc(-c3ccc(Br)cc3)nc2c2ccccc12	1	-4	0	2	-16	1
COc1cc(NC(=O)c2cccs2)c(OC)cc1NC(=O)CCC(=O)Nc1ccc2ncccc2c1	-3	2	-4	20	68*	-14
O=C(COc1c(CO)cc(Br)cc1CO)NC1CCCc2ccccc21 (configuration not stated)	0	3	-2	-5	0	2
COc1cccc2cc(C(=O)NC3CC4CCC3C4)oc12 (configuration not stated)	.	26*	.	6	0	.
CCOC(=O)/C(=C/c1ccco1)NC(=O)c1ccc(Br)o1	2	-1	6	14	1	-5
N=c1c(C(=O)NC2CCCCC2)cc2c(=O)n3ccccc3nc2n1Cc1ccc(F)cc1	.	159*	.	47	-3	.
COc1ccc(CCC(=O)Nc2ccc(S(=O)(=O)Nc3ncccn3)cc2)cc1	.	.	.	.	0	.
CC(C)Oc1ccc(OCCn2c(S(=O)(=O)O)nc3c(N)ncnc32)cc1	.	-1	.	7	0	.
